# Data as given in ChEMBL document CHEMBL4513216, “Probing the Open Global Health Chemical Diversity Library for Multistage-Active Starting Points for Next-Generation Antimalarials” (ACS Infect Dis, 2020).
# Assay: Toxicity liver stage against HepG2, at 10uM
# Assay type: cell-based
# Set-up: test concentration 10 uM, cell line HepG2-A16-CD81EGFP
# Conditions: human, HepG2-A16-CD81EGFP cells; read-out: INHIBITION
# Method in brief: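 Uninfected HepG2-A16-CD81EGFP cells, 3 × 10^3 per well, 1536-well, plated on prespotted compound at 10 μM final, parasite-free screening media added to match infected plates; puromycin 10 μM positive, DMSO 0.5% negative; run in parallel with 48 h PbLuc assay at 37 °C, 5% CO2; viability by CellTiter-Glo luminescence, normalized to controls.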
row,SMILES,cytotoxicity at 10 µM [%]
1,CC[C@@H](C)[C@H](NC(=O)Cn1ccc2c(Cl)cccc21)C(=O)O,2.88
2,COc1nn(C)cc1C(=O)NCC(=O)NCc1cccnc1,-6.32
3,CC(C)CN1C[C@H]2CCN(C(=O)c3ccccn3)CC[C@H]2S1(=O)=O,0.582
4,CC(=O)N1CCC2(C1)C(=O)N(CC1CC1)c1ccccc12 (stereo unspecified),2.26
5,O=C(Cc1ccsc1)NCC1Cn2nnc(-c3ccoc3)c2CO1 (stereo unspecified),17.6
6,CS(=O)(=O)N1CCN(CC2CC2)c2ncccc2C1,-152
7,O=C(c1ccno1)N1CCC2(CC1)C(=O)Nc1ccccc12,-134
8,CCOc1ccc(C2SCC(=O)Nc3c2c(=O)[nH]n3C(CC)CC)cc1 (stereo unspecified),6.5
9,CC(=O)N1CCC(Oc2ccc(Cl)cn2)CC1,-19.5
10,CCCNC(=O)c1sc(Nc2ccc(Cl)cn2)nc1C,-15.2
11,COC[C@@]12CCO[C@@H]1CCN(C(=O)COc1ccccc1OC)C2,-8.89
12,CS(=O)(=O)NC[C@]12COC[C@H]1CN(C(=O)c1ccoc1)C2,4.34
13,NCc1n[nH]c(-c2ccc(F)cc2)n1,0.186
14,Cc1nnc(C2CCN(c3ccc(F)cc3)CC2)o1,0.207
15,CN(C)C(=O)c1cccc(C2CCN(c3ncccn3)CC2)n1,1.24
16,CS(=O)(=O)N[C@@H]1CN(C(=O)c2cc3ccccc3s2)C[C@H]1O,-0.378
17,CC(=O)N(C)Cc1ccccc1NC(=O)c1ccccc1C,1.18
18,O=S1(=O)CCCN(Cc2ccccc2OCC(F)(F)F)CC1,9.11
19,CC(=O)N1CCN(c2ccccc2CNc2ccc3[nH]ncc3c2)CC1,9.17
20,NC(=O)C(NC(=O)CCc1ccc(Cl)s1)c1ccccc1 (stereo unspecified),1.28
21,Cc1noc(C(C)N2CCN(CCn3ccccc3=O)CC2)n1 (stereo unspecified),5.31

row,SMILES,cytotoxicity at 10 µM [%]
1,Cc1oc(CNC(=O)Cc2ccccc2Cl)cc1C(=O)O,0.723
2,CC(C)c1nc(C2CCCN(C(=O)CN3CCN(C)CC3)C2)no1 (stereo unspecified),3.8
3,N#Cc1ccc(C(=O)N(Cc2ccncc2)C2CC2)cc1,-8.53
4,CCN(CCC(=O)NC1CC1)Cc1ccc(Cl)s1,3.88
5,CCCS(=O)(=O)N1CCC(NC(=O)c2ccc(C)s2)CC1,-11.4
6,Cn1c(C(=O)N2CCC(C3OCCO3)CC2)c(Cl)c2ccccc21,13.7
7,O=S(=O)(CCN1CCOC(Cn2cccn2)C1)c1ccccc1 (stereo unspecified),-0.165
8,COCC(C)NC(=O)NCCCc1cc(N)n(-c2ccccc2)n1 (stereo unspecified),-12.2
9,Cc1cc(C(=O)N2CCC(Nc3cccnc3)CC2)c(C)s1,-141
10,CN(C)C(CNC(=O)NCc1ccco1)c1cccs1 (stereo unspecified),-3.29
11,OCc1ccc(CNc2ccccc2CN2CCC(O)CC2)o1,1.85
12,O=C(c1cnns1)N1CCN(c2ccc(F)cc2Cl)CC1,-145
13,CC(C)CCN1C(=O)CC(N(C)Cc2nc3ccccc3c(=O)[nH]2)C1=O (stereo unspecified),-3.85
14,Cc1nc2sccn2c1CNc1ccc(C(=O)O)cc1,11.7
15,CC(C)(C)SCC(=O)NC(C)(C(N)=O)c1cccc(Cl)c1 (stereo unspecified),1.61
16,Cc1ccc(C(=O)N2CCSCC2)cc1NC(=O)NCCO,-9.64
17,CCc1csc(C2CCCN(C(=O)c3cnn(CC)c3)C2)n1 (stereo unspecified),4.73
18,Cc1nn(C)c(C)c1CCC(=O)N1CCCC1Cn1cccn1 (stereo unspecified),1.78
19,Cc1cc(C)c2ncn(CCOCCO)c(=O)c2c1,8.17
20,O=C(O)c1cc(-c2ccncc2)cc(S(=O)(=O)NCc2ccccn2)c1,-51.9
21,COc1cccc2c1OCC(CNC(=O)CCn1cnnn1)C2 (stereo unspecified),-144

row,SMILES,cytotoxicity at 10 µM [%]
1,CC(C)c1nc(CN(C)C(=O)c2ccc3c(c2)OCC(=O)N3)cs1,-4.15
2,Cc1ccc(N2CCN(C(=O)C(O)c3cccc(Cl)c3)CC2=O)cc1 (stereo unspecified),-5.01
3,N#Cc1ccccc1C(=O)N1C[C@@H](CN2CCCCCC2)[C@@H](CO)C1,1.1
4,Cc1ccnc(NC(=O)c2ccc(C)o2)c1,-4.33
5,O=C(O)C1CCN(C[C@H]2CC[C@@H](Cc3ccc4c(c3)OCO4)O2)CC1,-7.48
6,O=C(c1ccc(O)cn1)N1CCOC(c2ccc(Cl)c(Cl)c2)C1 (stereo unspecified),-4.57
7,CN(CCO)C[C@@H]1CN(Cc2ccccc2-c2ccccc2)C[C@@H]1CO,-14
8,CCCc1nc(N[C@H]2COC[C@@H]2N2CCCCC2)c2cnn(C)c2n1,0.727
9,CCNC(=O)C1CCN(c2nc(-c3ccco3)nc3c2CCNCC3)C1 (stereo unspecified),-5.87
10,CN(Cc1n[nH]c(=O)n1Cc1cccs1)S(C)(=O)=O,-4.2
11,O=C(O)[C@@H]1CN(C(=O)c2ccc(O)cc2)C[C@H]1c1cccc(F)c1,-126
12,CSc1ccccc1CN1CCCn2nc(CNC(=O)N(C)C)cc2C1,-25.5
13,Cc1nnc(NC(=O)NCc2ccoc2)s1,-1.36
14,Cc1csc(N2CCN(CC(=O)NCc3ccccn3)CC2C)n1 (stereo unspecified),-4.04
15,CC(C)Cc1noc(CN2CCN(C(=O)c3ccccc3F)CC2)n1,-10.8
16,Cc1nc(CN2CCCC(NCc3cnc(C(C)(C)C)s3)C2)no1 (stereo unspecified),0.38
17,N#Cc1cccnc1N1CCCN(C(=O)CCc2nccs2)CC1,-11.5
18,CCc1nc(CN2CCCN(C(=O)CCOC(C)C)CC2)cs1,-17.3
19,COc1cc(C)c(C(C)NC(=O)NCCCn2cncn2)cc1OC (stereo unspecified),-16.2
20,Cc1noc(C(C)N2CCN(Cc3nnc(C4CC4)o3)CC2)n1 (stereo unspecified),-11.8
21,CCOc1ncccc1CNC(=O)Nc1cc(C)nn1C,1.25

row,SMILES,cytotoxicity at 10 µM [%]
1,O=C(NCC(F)(F)F)C1CSCN1S(=O)(=O)c1ccc(F)cc1Cl (stereo unspecified),-12.8
2,c1cnnc(N2CCCC2CNc2ncnc3sccc23)c1 (stereo unspecified),-12.9
3,O=C(c1ccc2c(c1)CCC2)N1CCC(c2n[nH]c(C3CC3)n2)CC1,-8.06
4,CN(Cc1cnn(-c2ccccc2)n1)C1CCCN(c2cccnn2)C1 (stereo unspecified),-9.83
5,CCOc1ncccc1C(=O)N1CCCC1c1c(C)nn(C)c1Cl (stereo unspecified),0.534
6,Cc1ccc(CNCC2CCCN2c2cccnn2)s1 (stereo unspecified),-4.38
7,Cc1cnn(CC2CCCCN2C(=O)c2nccnc2N)c1 (stereo unspecified),-3.03
8,CCc1nc(C2CCCN(C(=O)c3cccc(Cl)c3)C2)no1 (stereo unspecified),-7.55
9,Cc1cccc2nc(C(=O)N3CCC(Nc4cccnn4)CC3)cn12,-0.77
10,Cc1ccoc1C(=O)N1CCOCC2(CCN(c3ncccn3)C2)C1 (stereo unspecified),-7.23
11,CCOCC1CN(Cc2ccoc2)Cc2nn(CC3CC3)cc21 (stereo unspecified),-11.9
12,O=C(NC1CC1)N1CC[C@H]2[C@H]1CCN2c1nncs1,-4.94
13,O=C1CO[C@@H]2CN(CC3CCOCC3)C[C@H]2N1Cc1ccncc1,-139
14,CO[C@@H]1CCN(C(=O)c2ccsc2)[C@@H]2CN(CC3CC3)C[C@@H]21,-3.1
15,Cn1cccc1CN1CCC2(CC1)CN(c1ccccc1)C(=O)CO2,-130
16,Cc1nnc(N2C[C@H](C(=O)NCC3CC3)[C@@H]3CCO[C@@H]3C2)s1,17.1
17,c1cncc(CN2CCCn3nnc(CN4CCCC4)c3C2)c1,4.78
18,CCc1nccn1CC(=O)N1C[C@@H]2CC[C@H]1CN(C(=O)N(C)C)C2,-4.67
